Laboratory results taken from ChEMBL document CHEMBL1132805, “Parallel synthesis of isatin-based serine protease inhibitors” (Bioorg Med Chem Lett, 2000).
The source made the active and inactive calls. No cut-off for these calls is given here.

Assays:
[1] = molecular target: T1, Chymotrypsin-C (Homo sapiens) (UniProt Q99895); test: Inhibition of human Serine protease chymotrypsin at 20 ug/mL
T1 sequence (whole entry): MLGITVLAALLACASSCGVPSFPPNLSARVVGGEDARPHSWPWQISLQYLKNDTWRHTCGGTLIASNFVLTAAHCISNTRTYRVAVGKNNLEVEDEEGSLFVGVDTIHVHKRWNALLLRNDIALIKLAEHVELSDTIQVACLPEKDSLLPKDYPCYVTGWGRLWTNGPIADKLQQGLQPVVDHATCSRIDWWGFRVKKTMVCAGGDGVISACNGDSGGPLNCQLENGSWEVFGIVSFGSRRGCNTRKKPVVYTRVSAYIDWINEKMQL
How it was run: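 Fluorogenic substrate Suc-Ala-Ala-Pro-Phe-AMC. Chymostatin serves as the control inhibitor. Reaction in 50 mM Tris-HCl pH 7.2 with 15% glycerol, incubated 60 min at 37 °C. AMC fluorescence is read at ex/em 370/460 nm. Compounds are from DMSO stock, 10 mg/mL. Compound quenching is checked against free AMC in the same buffer.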

[2] = molecular target: T2, Neutrophil elastase (Homo sapiens) (UniProt P08246); test: Inhibition of human leucocyte elastase at 20 ug/mL
T2 sequence (whole entry): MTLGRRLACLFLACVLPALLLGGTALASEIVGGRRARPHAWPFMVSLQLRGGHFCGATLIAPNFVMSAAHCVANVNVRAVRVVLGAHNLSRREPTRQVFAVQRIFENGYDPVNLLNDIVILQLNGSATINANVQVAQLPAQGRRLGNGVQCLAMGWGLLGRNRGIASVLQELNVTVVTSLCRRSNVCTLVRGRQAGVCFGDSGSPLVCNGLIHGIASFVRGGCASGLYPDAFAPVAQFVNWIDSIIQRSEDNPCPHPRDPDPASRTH
How it was run: (§1)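 Human leukocyte elastase at 40 nM in reaction, with substrate Suc-Ala-Pro-Ala-AMC. A commercial elastase inhibitor serves as control. 50 mM Tris-HCl pH 7.2 with 15% glycerol, 60 min at 37 °C. Fluorescence read at 370/460 nm. Compounds are added from 10 mg/mL DMSO stock. Quenching is assessed on free AMC in the assay buffer.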

[3] = molecular target: Plasminogen (Homo sapiens) (UniProt P00747); test: Inhibition of human plasmin at 20 ug/mL
Plasminogen (Homo sapiens), sequence (P00747 97-580 limits assumed): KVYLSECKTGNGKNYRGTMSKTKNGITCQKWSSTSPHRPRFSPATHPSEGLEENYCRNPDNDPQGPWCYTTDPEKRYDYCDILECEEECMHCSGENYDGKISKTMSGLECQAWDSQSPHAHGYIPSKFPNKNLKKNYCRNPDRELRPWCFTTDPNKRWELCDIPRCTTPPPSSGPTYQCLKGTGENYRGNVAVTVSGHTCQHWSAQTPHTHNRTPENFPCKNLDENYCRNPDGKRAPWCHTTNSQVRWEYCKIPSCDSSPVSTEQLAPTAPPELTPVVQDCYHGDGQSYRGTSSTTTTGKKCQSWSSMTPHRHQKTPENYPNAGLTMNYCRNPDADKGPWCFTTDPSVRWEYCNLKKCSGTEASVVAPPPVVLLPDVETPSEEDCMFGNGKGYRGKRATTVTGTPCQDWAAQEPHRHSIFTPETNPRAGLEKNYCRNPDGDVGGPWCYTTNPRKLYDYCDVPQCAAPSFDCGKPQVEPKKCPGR
Plasminogen (Homo sapiens), sequence (P00747 581-810 limits assumed): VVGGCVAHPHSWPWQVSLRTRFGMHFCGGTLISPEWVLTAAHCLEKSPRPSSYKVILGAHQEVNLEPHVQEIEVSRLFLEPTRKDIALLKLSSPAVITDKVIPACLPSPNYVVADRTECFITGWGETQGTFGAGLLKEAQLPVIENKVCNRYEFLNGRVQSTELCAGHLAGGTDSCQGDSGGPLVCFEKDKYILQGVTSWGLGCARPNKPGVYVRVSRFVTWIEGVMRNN
How it was run: (§2)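 Plasmin from human plasma, 165 pM in reaction, with fluorogenic H-Ala-Phe-Lys-AMC. α2-Antiplasmin serves as the control inhibitor. Run in 50 mM Tris-HCl pH 7.2, 15% glycerol, 60 min at 37 °C. Read-out is AMC fluorescence at ex/em 370/460 nm. Compounds come from 10 mg/mL DMSO stock. Quenching is checked with free AMC in the same buffer.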

[4] = molecular target: Plasminogen (Homo sapiens) (UniProt P00747); test: Evaluated for percent inhibition of human plasmin at 20 ug/mL; NA means not active; how it was run: as §2
[5] = molecular target: T2, Neutrophil elastase (Homo sapiens); test: Evaluated for percent inhibition of human leucocyte elastase at 20 ug/mL; NA means not active; how it was run: as §1

| inhibition [1] [%] | inhibition [2] [%] | inhibition [3] [%] | inhibition [4] | inhibition [5] | Structure (SMILES) |
| --- | --- | --- | --- | --- | --- |
| 77 | 26 | 57 |  |  | N#Cc1cccc(NC(=O)N2CCN(C(=O)CN3C(=O)C(=O)c4cc(OC(F)(F)F)ccc43)CC2)c1 |
| 79 | 79 | 77 |  |  | O=C1C(=O)N(CC(=O)N2CCN(C(=O)Nc3cccc4ccccc34)CC2)c2ccc(OC(F)(F)F)cc21 |
| 94 | 45 | 84 |  |  | Cc1ccc(C(=O)CN2C(=O)C(=O)c3ccccc32)cc1 |
| 82 | 74 | 80 |  |  | O=C1C(=O)N(CC(=O)N2CCN(C(=O)Nc3cccc4ccccc34)CC2)c2ccc(Cl)cc21 |
| 87 | 94 | 82 |  |  | CCCCOC(=O)Nc1cccc(NC(=O)NC(=O)N2CCN(C(=O)CN3C(=O)C(=O)c4cc([N+](=O)[O-])ccc43)CC2)c1 |
| 97 | 64 | 86 |  |  | O=C(CN1C(=O)C(=O)c2cc(OC(F)(F)F)ccc21)c1ccc2ccccc2c1 |

More lines, now with the values behind:

| Structure (SMILES) | inhibition [1] [%] | inhibition [2] [%] | inhibition [3] [%] | inhibition [4] | inhibition [5] |
| --- | --- | --- | --- | --- | --- |
| CC(C)C[C@H](NC(=O)[C@@H](NC(=O)N[C@@H](Cc1ccccc1)C(=O)O)C1CCNC(=N)N1)C(=O)N[C@H](C=O)Cc1ccccc1 (stereo partly drawn) | 95 |  |  | inactive | inactive |
| O=C(CN1C(=O)C(=O)c2ccccc21)c1ccc(F)cc1 | 83 | 90 | 89 |  |  |
| CC(C)(C)C(=O)CN1C(=O)C(=O)c2ccccc21 | 85 | 51 | 55 |  |  |
| O=C(CN1C(=O)C(=O)c2ccccc21)c1ccc(Cl)cc1 | 89 | 56 | 87 |  |  |
| NC(=O)CN1C(=O)C(=O)c2ccccc21 | 5 | 3 | 29 |  |  |
